PostGolgi ctrl: growth of the yeast control strain, post-Golgi counter-screen. efflux-deficient yeast background strain, growth absorbance A615, 16 h. inhibition, % at 10 µM. 98,000 tested, 5% active
E coli WT exp: E. coli BW25113 growth inhibition, expanded screen. OD600 absorbance. growth inhibition, % at 100 µM. 98,000 tested, 0.15% active. AID 710;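 active = growth inhibition above about 50% at one test dose, limit read from the data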;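 also: growth measured after 20 h incubation at 37 °C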
PTK2B oligo ant: Pyk2 (human) oligomerization antagonism; Q14289; Q293 cells, Pyk2 FERM NanoBiT luminescence; hits give low values; z-score (the deposit names both 25 µM and 10 µM); 99,000 tested, 0.83% active; AID 1347419;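 active = Z-score of -3 or lower, scaled per plate to the spread of control and sample wells; inactive = z-score above -3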;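 also: negative z-score means lost luminescence so less FERM oligomerization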
Target sequence (Q14289 whole entry, looked up): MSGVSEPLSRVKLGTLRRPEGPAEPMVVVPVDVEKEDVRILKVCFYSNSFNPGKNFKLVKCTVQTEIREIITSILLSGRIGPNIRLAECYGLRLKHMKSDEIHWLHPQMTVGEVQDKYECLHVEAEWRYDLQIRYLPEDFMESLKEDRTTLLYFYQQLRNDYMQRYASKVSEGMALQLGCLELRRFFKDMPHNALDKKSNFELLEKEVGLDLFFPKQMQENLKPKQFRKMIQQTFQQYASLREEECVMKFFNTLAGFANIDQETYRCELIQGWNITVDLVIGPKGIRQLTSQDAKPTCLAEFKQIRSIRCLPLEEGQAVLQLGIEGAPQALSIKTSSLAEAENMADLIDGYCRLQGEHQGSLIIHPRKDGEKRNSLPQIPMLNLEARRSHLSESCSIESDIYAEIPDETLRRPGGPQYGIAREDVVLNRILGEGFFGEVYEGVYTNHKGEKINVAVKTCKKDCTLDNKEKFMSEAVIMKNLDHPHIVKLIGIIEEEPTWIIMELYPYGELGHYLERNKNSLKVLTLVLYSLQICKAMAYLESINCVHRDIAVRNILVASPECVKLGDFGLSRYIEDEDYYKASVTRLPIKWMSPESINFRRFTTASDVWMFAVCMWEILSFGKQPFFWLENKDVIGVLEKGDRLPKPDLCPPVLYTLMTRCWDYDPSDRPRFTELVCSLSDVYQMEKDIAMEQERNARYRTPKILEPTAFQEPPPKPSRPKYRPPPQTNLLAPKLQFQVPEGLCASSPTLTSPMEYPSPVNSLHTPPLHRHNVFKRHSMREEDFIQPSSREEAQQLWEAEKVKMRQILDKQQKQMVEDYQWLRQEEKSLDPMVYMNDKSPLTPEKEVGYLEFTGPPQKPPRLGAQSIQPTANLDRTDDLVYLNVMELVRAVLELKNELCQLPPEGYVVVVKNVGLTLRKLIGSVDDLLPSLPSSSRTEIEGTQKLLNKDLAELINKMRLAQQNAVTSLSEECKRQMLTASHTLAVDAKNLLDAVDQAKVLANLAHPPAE
PostGolgi yeast: growth inhibition of a yeast mutant, post-Golgi transport screen; post-Golgi transport phenotypic cell assay; inhibition, % at 10 µM; 98,000 tested, 0.9% active;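 also: yeast cells grown in 1536-well plates; yeast grown about 18 h at 30C before absorbance read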
tolC growth inh: blocks growth of E. coli BW25113 tolC mutant; OD615; growth inhibition, % at 10 µM (by protocol); 65,000 tested, 2.2% active; AID 573;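 active = growth inhibition at or above a cutoff equal to the mean over every tested compound plus 3 SD, cut at about 60% in these data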;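 also: growth measured after 20 h incubation at 37 °C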
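Test system: E. coli BW25113 ΔtolC::kan bacteria | Medium: Kanamycin-containing LB broth (50 µg/mL) | Dosing: One dose of 10 µM final | Times: 20 h incubation with compound, 37 °C | Detection: Optical density read at 615 nm | Read-out basis: Percent growth inhibition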
Candida biofilm: kills Candida albicans biofilms | C. albicans biofilm + clotrimazole, Alamar Blue | inhibition, % at 6 µM | 85,000 tested, 0.14% active;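 active = inhibition above 20%; inactive = inhibition below 20%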;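 also: preformed 24 hr biofilms exposed to compound for 48 hr; 0% = biofilm without compound and 100% = blank killed by clotrimazole plus chlorhexidine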
An asterisk follows results filed as active; / = no result given. This is a sample that favours compounds with a hit; in the whole collection about 6.5% have one here. Rule as the data show it, unless noted: active = inhibition above about 30%; inactive = the rest.

SMILES	PostGolgi ctrl	E coli WT exp	PTK2B oligo ant	PostGolgi yeast	tolC growth inh	Candida biofilm
COc1ccc(-c2cc(C3CCN(c4cc(Cl)nc(N)n4)CC3)[nH]n2)cc1	42*	-10	-0.72	-5	/	/
N#C/C(=C/c1ccc(N2CCCCCC2)o1)c1cccc(F)c1	1	-2	1.1	-5	/	4
COc1ccc(C(=O)OC(C(=O)c2ccccc2)c2ccccc2)cc1 (stereo not drawn)	66*	-21	-2	-1	/	/
Nc1nc2sc3c(c2c(=O)s1)CCCC3	39*	3	-1.1	-1	48	10
COc1ccccc1CN(Cc1ccco1)S(=O)(=O)c1ccc(-n2cnnn2)c(OC)c1	36*	-18	0.16	22	29	3
CCc1ccc2nc(N3C(=O)C(O)=C(C(=O)c4ccco4)C3c3cccs3)sc2c1 (stereo not drawn)	36*	-14	0.4	-3	/	/
CN1CCCC1CCNC1C2CC3CC(C2)CC1C3 (stereo not drawn)	6	-1	-0.02	-9	/	/
CCN(CCCNC(=O)c1ccc(N2CCCC2=O)cc1)c1cccc(C)c1	5	7	1.3	12	23	-1
COc1ccc(C(C)(C)C)cc1NC(=O)COC(=O)c1ncc(Cl)c(Cl)c1Cl	/	/	0.16	/	/	/
O=C(NCC1CCCO1)c1ccc(S(=O)(=O)N2CCC(c3nc4ccc(Cl)cc4[nH]3)CC2)cc1 (stereo not drawn)	/	/	0.77	/	/	4
O=C(NCCCn1ccnc1)c1ccc2c(c1)OCCO2	47*	2	0.1	-6	-17	5
CCCCN(Cc1ccccc1)C(=O)C1CCN(S(=O)(=O)c2c(C)noc2C)CC1	-4	-8	0.28	21	/	3
Cc1ccc2cc(CCNC(=O)c3ccc(Br)o3)c(=O)[nH]c2c1	101*	9	-0.08	21	46	10
O=c1cc(-c2ccccc2)[nH]n1-c1nc2ccccc2[nH]1	4	55*	0.15	-5	/	5
COc1ccc(C2(CNC(=O)CCC(=O)O)CCCC2)cc1	0	8	0.28	-1	-14	-2
O=C(CCc1nc(-c2cccs2)no1)NCc1ccc(F)cc1Cl	14	-7	/	4	/	5
Cc1ccc(C2=NN3C(C(=O)c4ccccc4)Oc4ccccc4C3C2)cc1 (stereo not drawn)	50*	-14	-0.84	12	/	/
CCCCC(=O)Nc1cccc(NC(=O)c2ccccc2Br)c1	-3	8	-0.57	0	/	/
Cn1c(NCc2ccco2)nc2c1c(=O)n(Cc1ccc(Cl)c(Cl)c1)c(=O)n2C	49*	-2	-1.2	15	17	2
c1cncc(C2Nc3ccccc3-c3nc4ccccc4n32)c1 (stereo not drawn)	16	1	-3.3*	-1	/	6
Cc1ccc(OCc2nnc(SCc3ccc(C#N)cc3)n2-c2ccc(C)cc2)cc1	39*	-14	-0.16	-2	/	6
C#CCn1c(S(=O)(=O)Cc2ccc(OC)cc2)nc(-c2ccccc2)c1-c1ccccc1	25	-11	-3*	0	/	/
Cc1ccc(NS(=O)(=O)c2cccc(C(=O)Nc3cc(C)on3)c2)cc1	/	/	0.98	/	21	3
CCOC(=O)c1cc2sccc2n1CCCN1C(=O)c2ccccc2C1=O	32*	-23	-0.66	-4	56	4
O=C(NC1CCCCC1)C(c1ccco1)N(Cc1cccnc1)C(=O)C1COc2ccccc2O1 (stereo not drawn)	30*	-1	0.15	7	13	4
SMILES	PostGolgi ctrl	E coli WT exp	PTK2B oligo ant	PostGolgi yeast	tolC growth inh	Candida biofilm
O=c1c2ccccc2oc2ncccc12	-5	10	1.2	-6	-1	7
COC(=O)C1(S(=O)(=O)c2ccc(C)cc2)CCOCC1	7	2	-0.27	2	3	/
c1ccc2c(c1)nc(N1CCOCC1)c1c3ccccc3[nH]c21	26	-4	-1.8	-6	27	4
CCOC(=O)CSc1nc(N2CCOCC2)c2c(c1C#N)CC(C)(C)N(C)C2	1	-5	0.05	-2	-15	4
NC(=O)CSc1nc(N)c2c3c(sc2n1)CCCCC3	31*	6	-0.15	6	6	8
Cc1ccc(S(=O)(=O)/C(C#N)=C/c2c[nH]c3ccccc23)cc1	68*	-4	-3	0	/	/
CCOC(=O)c1c(-c2cccs2)csc1NC(=O)c1ccncc1	20	-12	0.41	0	2	6
O=C(Nc1ccccc1-c1ccccc1)c1ccc(Br)o1	35*	-7	-0.91	-2	/	8
Cc1cc(C(C)(C)C)oc1C(=O)N(CC(=O)NC1CCCC1)Cc1ccccc1Cl	31*	-15	-1.3	-6	/	/
COc1ccc(-c2ccc(C#N)c(OC(=O)c3c(Cl)cccc3Cl)n2)cc1	10	-4	-0.55	6	/	16
N#Cc1c(NC(=O)C2CC(c3ccccc3Cl)=NO2)sc2c1CCC2 (stereo not drawn)	14	-1	-0.85	-1	/	/
Cc1ccc(C(=O)NNC(=O)CSc2nnc(-c3ccncc3)n2-c2ccc(C)cc2)cc1	-1	6	0.08	1	/	/
COC(=O)CSc1nc(N)c(C#N)c(-c2ccco2)c1C#N	32*	-10	1.2	-5	/	/
CCc1ccccc1NC(=O)c1ccoc1C	37*	-3	-0.54	14	-4	3
COc1cccc(CNC(=O)C23CN(Cc4ccccc4)CC2C(c2ccc([N+](=O)[O-])cc2)=NO3)c1 (stereo not drawn)	33*	-11	/	-4	/	/
CSc1nc2ccc(N3C(=O)C4CCCCC4C3=O)cc2s1 (stereo not drawn)	9	-1	-0.49	-4	/	/
CCCN1C(=O)/C(=C/c2c(NCCCOC(C)C)nc3c(C)cccn3c2=O)SC1=S	-5	-25	-0.5	-11	/	7
Cc1ccc(C)c(NS(=O)(=O)c2cc(C(=O)Nc3ccccc3-c3ccccc3)ccc2Cl)c1	13	-18	-0.88	-4	/	/
c1cncc(-c2nnc3sc(-c4ccco4)nn23)c1	-2	-5	-0.02	4	19	-6
CCn1c(CSc2nc(C)cc(C)n2)nnc1SCC(=O)N1CCCc2ccccc21	8	2	-0.52	21	5	0
Cc1ccc(CNC(=O)CCc2nc(-c3cccs3)no2)cc1	43*	6	/	-7	/	10
O=C1c2[nH]nc(-c3ccccc3O)c2C(c2ccccc2)N1Cc1ccco1 (stereo not drawn)	38*	6	-1.6	1	98*	0
CCOC(=O)c1nnc(-c2ccccc2)nc1Oc1ccccc1Cl	31*	-8	1.1	10	/	/
O=C(c1cc(-c2ccc(Cl)cc2)n(-c2cc(Cl)ccc2Cl)n1)N1CCOCC1	43*	-2	0.49	5	/	/
COC(=O)c1[nH]c2cc(C)ccc2c1NC(=O)CN1CCN(C(=O)c2ccco2)CC1	24	1	1	12	8	1
O=C(c1n[nH]c(=O)c2ccccc12)N1CCN(c2ccccc2)CC1	0	9	-0.22	7	-10	-4
CN1CCN(C(=O)c2c(NC(=O)c3ccco3)sc3c2CCC(C(C)(C)C)C3)CC1 (stereo not drawn)	13	-3	-4.6*	4	2	6
